Test results taken from ChEMBL document CHEMBL3232844, “Synthesis and structure activity relationships of schweinfurthin indoles” (2014).

Assays:
Format in all cases: functional
MDA-MB-435 = experiment: Cytotoxicity against human MDA-MB-435 cells
Outline: (§1)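 Tested in a 60-cell-line human tumor panel screen; the read-out is growth inhibition, reported as GI50 for each cell line.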

MDA-MB-231 = experiment: Cytotoxicity against human MDA-MB-231 cells; outline: as §1
SF-539 = experiment: Cytotoxicity against human SF539 cells; outline: as §1
[1] = Cytotoxicity against human OVCAR4 cells; outline: as §1
NCI-H23 = experiment: Cytotoxicity against human NCI-H23 cells; outline: as §1
LOX IMVI = experiment: Cytotoxicity against human LOXIMVI cells; outline: as §1
[2] = Cytotoxicity against human UACC62 cells
Outline: (§2)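 Cell line run as part of the 60-cell-line screening panel; growth inhibition was reported as a GI50 for each line.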

HOP-62 = experiment: Cytotoxicity against human HOP62 cells; outline: as §1
T47D = experiment: Cytotoxicity against human T47D cells; outline: as §2
CAKI-1 = experiment: Cytotoxicity against human Caki1 cells; outline: as §1
BT-549 = experiment: Cytotoxicity against human BT549 cells; outline: as §1
ACHN = experiment: Cytotoxicity against human ACHN cells; outline: as §1
MDA-MB-468 = experiment: Cytotoxicity against human MDA-MB-468 cells; outline: as §1
SK-MEL-5 = experiment: Cytotoxicity against human SK-MEL-5 cells; outline: as §1
[3] = Cytotoxicity against human UO31 cells; outline: as §2
MOLT-4 = experiment: Cytotoxicity against human MOLT4 cells; outline: as §1
PC-3 = experiment: Cytotoxicity against human PC3 cells; outline: as §1
IGROV-1 = experiment: Cytotoxicity against human IGROV1 cells; outline: as §1
A549 = experiment: Cytotoxicity against human A549 cells; outline: as §1
DU-145 = experiment: Cytotoxicity against human DU145 cells; outline: as §1
CCRF-CEM = experiment: Cytotoxicity against human CCRF-CEM cells
NCI-H322M = experiment: Cytotoxicity against human NCI-H322M cells; outline: as §1
HCC 2998 = experiment: Cytotoxicity against human HCC2998 cells; outline: as §1
A498 = experiment: Cytotoxicity against human A498 cells; outline: as §1
COLO 205 = experiment: Cytotoxicity against human COLO205 cells; outline: as §1
K562 = experiment: Cytotoxicity against human K562 cells; outline: as §1
HL-60(TB) = experiment: Cytotoxicity against human HL-60(TB) cells
Outline: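 Tested within the NCI 60-cell-line screen, with GI50 as the read-out. Values are the average of two independent experiments. The lowest concentration tested was 10 nM.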

HCT-116 = experiment: Cytotoxicity against human HCT116 cells; outline: as §1
NCI-H226 = experiment: Cytotoxicity against human NCI-H226 cells; outline: as §1
SK-MEL-2 = experiment: Cytotoxicity against human SK-MEL-2 cells; outline: as §1
KM12 = experiment: Cytotoxicity against human KM12 cells; outline: as §1
SF-268 = experiment: Cytotoxicity against human SF268 cells; outline: as §1
NCI-H460 = experiment: Cytotoxicity against human NCI-H460 cells; outline: as §1
[4] = Cytotoxicity against human OVCAR8 cells; outline: as §1
SNB-75 = experiment: Cytotoxicity against human SNB75 cells; outline: as §2
[5] = Cytotoxicity against human OVCAR5 cells; outline: as §1
M14 = experiment: Cytotoxicity against human M14 cells; outline: as §1
SK-OV-3 = experiment: Cytotoxicity against human SKOV3 cells; outline: as §1
786-0 = experiment: Cytotoxicity against human 786-0 cells; outline: as §1
[6] = Cytotoxicity against human NCI-ADR-RES cells; outline: as §1
SNB-19 = experiment: Cytotoxicity against human SNB19 cells; outline: as §1
MCF7 = experiment: Cytotoxicity against human MCF7 cells; outline: as §1
[7] = Cytotoxicity against human HCT15 cells; outline: as §1
[8] = read-out: pLC50 (the source's name) (converted)

COc1cc(/C=C/c2cc(O)c3c(C/C=C(\C)CCC=C(C)C)c[nH]c3c2)cc2c1O[C@]1(C)CC[C@@H](O)C(C)(C)[C@H]1C2
GI50 (MDA-MB-435): 4.07 µM
CC50 (MDA-MB-435; [8]): > 100 µM
TGI (MDA-MB-435; read-out: pTGI (converted)): > 100 µM
GI50 (MDA-MB-231): 1.1 µM
LC50 (MDA-MB-231): 85.1 µM
TGI (MDA-MB-231; read-out: pTGI (converted)): 6.31 µM
GI50 (SF-539): 0.229 µM
CC50 (SF-539; [8]): 6.03 µM
TGI (SF-539; read-out: pTGI (converted)): 1.45 µM
GI50 ([1]; OVCAR-4): 6.46 µM
CC50 ([1]; OVCAR-4, read-out: pLC50 (the source's name) (converted)): > 100 µM
TGI ([1]; OVCAR-4, read-out: pTGI (converted)): > 100 µM
GI50 (NCI-H23): 2.45 µM
CC50 (NCI-H23; [8]): > 100 µM
TGI (NCI-H23; read-out: pTGI (converted)): 24.5 µM
GI50 (LOX IMVI): 1.26 µM
CC50 (LOX IMVI; [8]): 29.5 µM
TGI (LOX IMVI; read-out: pTGI (converted)): 4.79 µM
GI50 ([2]; UACC-62): 1.26 µM
CC50 ([2]; UACC-62, read-out: pLC50 (the source's name) (converted)): > 100 µM
TGI ([2]; UACC-62, read-out: pTGI (converted)): 4.68 µM
GI50 (HOP-62): 0.794 µM
CC50 (HOP-62; [8]): 8.71 µM
TGI (HOP-62; read-out: pTGI (converted)): 2.75 µM
GI50 (T47D): 6.92 µM
CC50 (T47D; [8]): > 100 µM
TGI (T47D; read-out: pTGI (converted)): > 100 µM
GI50 (CAKI-1): 0.447 µM
LC50 (CAKI-1): 7.76 µM
TGI (CAKI-1; read-out: pTGI (converted)): 1.82 µM
GI50 (BT-549): 0.525 µM
CC50 (BT-549; [8]): > 100 µM
TGI (BT-549; read-out: pTGI (converted)): > 100 µM
GI50 (ACHN): 7.24 µM
LC50 (concentration killing 50% of cells) (ACHN): > 100 µM
TGI (ACHN; read-out: pTGI (converted)): > 100 µM
GI50 (MDA-MB-468): 2 µM
LC50 (MDA-MB-468): > 100 µM
TGI (MDA-MB-468; read-out: pTGI (converted)): 44.7 µM
GI50 (SK-MEL-5): 1.07 µM
CC50 (SK-MEL-5; [8]): 5.37 µM
TGI (SK-MEL-5; read-out: pTGI (converted)): 2.4 µM
GI50 ([3]; UO-31): 0.933 µM
LC50 ([3]; UO-31): 8.91 µM
TGI ([3]; UO-31, read-out: pTGI (converted)): 2.95 µM
GI50 (MOLT-4): 0.282 µM
CC50 (MOLT-4; [8]): > 100 µM
TGI (MOLT-4; read-out: pTGI (converted)): 2.51 µM
GI50 (PC-3): 0.457 µM
LC50 (PC-3): > 100 µM
TGI (PC-3; read-out: pTGI (converted)): 24.5 µM
GI50 (IGROV-1): 1.62 µM
CC50 (IGROV-1; [8]): > 100 µM
TGI (IGROV-1; read-out: pTGI (converted)): > 100 µM
GI50 (A549): 2.57 µM
CC50 (A549; [8]): > 100 µM
TGI (A549; read-out: pTGI (converted)): > 100 µM
GI50 (DU-145): 5.37 µM
LC50 (50% lethal concentration) (DU-145): > 100 µM
TGI (DU-145; read-out: pTGI (converted)): > 100 µM
GI50 (CCRF-CEM): 0.724 µM
CC50 (CCRF-CEM; [8]): > 100 µM
TGI (CCRF-CEM; read-out: pTGI (converted)): > 100 µM
GI50 (NCI-H322M): 60.3 µM
CC50 (NCI-H322M; [8]): > 100 µM
TGI (NCI-H322M; read-out: pTGI (converted)): > 100 µM
GI50 (HCC 2998): 4.9 µM
CC50 (HCC 2998; [8]): > 100 µM
TGI (HCC 2998; read-out: pTGI (converted)): 36.3 µM
GI50 (A498): 1.2 µM
CC50 (A498; [8]): > 100 µM
TGI (A498; read-out: pTGI (converted)): 9.77 µM
GI50 (COLO 205): 0.331 µM
CC50 (COLO 205; [8]): 6.31 µM
TGI (COLO 205; read-out: pTGI (converted)): 1.02 µM
GI50 (K562): 0.417 µM
CC50 (K562; [8]): > 100 µM
TGI (K562; read-out: pTGI (converted)): 8.71 µM
GI50 (HL-60(TB)): 0.398 µM
CC50 (HL-60(TB); [8]): > 100 µM
TGI (HL-60(TB); read-out: pTGI (converted)): 12.3 µM
GI50 (HCT-116): 1.38 µM
CC50 (HCT-116; [8]): > 100 µM
TGI (HCT-116; read-out: pTGI (converted)): 22.9 µM
GI50 (NCI-H226): 24 µM
CC50 (NCI-H226; [8]): > 100 µM
TGI (NCI-H226; read-out: pTGI (converted)): > 100 µM
GI50 (SK-MEL-2): 0.871 µM
CC50 (SK-MEL-2; [8]): > 100 µM
TGI (SK-MEL-2; read-out: pTGI (converted)): 18.2 µM
GI50 (KM12): 0.525 µM
CC50 (KM12; [8]): 5.37 µM
TGI (KM12; read-out: pTGI (converted)): 1.78 µM
GI50 (SF-268): 2.75 µM
CC50 (SF-268; [8]): > 100 µM
TGI (SF-268; read-out: pTGI (converted)): > 100 µM
GI50 (NCI-H460): 1.2 µM
CC50 (NCI-H460; [8]): 57.5 µM
TGI (NCI-H460; read-out: pTGI (converted)): 6.61 µM
GI50 ([4]; OVCAR-8): 72.4 µM
CC50 ([4]; OVCAR-8, read-out: pLC50 (the source's name) (converted)): > 100 µM
TGI ([4]; OVCAR-8, read-out: pTGI (converted)): > 100 µM
GI50 (SNB-75): 0.245 µM
CC50 (SNB-75; [8]): > 100 µM
TGI (SNB-75; read-out: pTGI (converted)): 3.63 µM
GI50 ([5]; OVCAR-5): 15.1 µM
CC50 ([5]; OVCAR-5, read-out: pLC50 (the source's name) (converted)): > 100 µM
TGI ([5]; OVCAR-5, read-out: pTGI (converted)): > 100 µM
GI50 (M14): 2 µM
CC50 (M14; [8]): > 100 µM
TGI (M14; read-out: pTGI (converted)): 11.2 µM
GI50 (SK-OV-3): 5.13 µM
LC50 (SK-OV-3): > 100 µM
TGI (SK-OV-3; read-out: pTGI (converted)): > 100 µM
GI50 (786-0): 0.0468 µM
LC50 (concentration killing 50% of cells) (786-0): 5.62 µM
TGI (786-0; read-out: pTGI (converted)): 1.12 µM
GI50 [6]: 46.8 µM
CC50 [6, 8]: > 100 µM
TGI ([6]; read-out: pTGI (converted)): > 100 µM
GI50 (SNB-19): 2.45 µM
CC50 (SNB-19; [8]): > 100 µM
TGI (SNB-19; read-out: pTGI (converted)): > 100 µM
GI50 (MCF7): 0.617 µM
LC50 (MCF7): 8.51 µM
TGI (MCF7; read-out: pTGI (converted)): 2.45 µM
GI50 ([7]; HCT-15): 0.741 µM
CC50 ([7]; HCT-15, read-out: pLC50 (the source's name) (converted)): 53.7 µM
TGI ([7]; HCT-15, read-out: pTGI (converted)): 6.76 µM
